Data published in ChEMBL document CHEMBL5715947 (Blood Cancer J, 2011).
Active and inactive are the calls of the source. The calls are words filed in the database; no cut-off is given here.

Key:
[1] = tested on: MV4-11; experiment: Induction of apoptosis in human MV4-11 cells harboring FLT3-ITD mutant assessed necrotic cells at […] after 72 hrs by AnnexinV-FITC/Propidium iodide staining based flow cytometric analysis (reference value: 0.53 %); assay type: functional; conditions: dose 0.15 µM
[2] = tested on: RS4-11; experiment: Antiproliferative activity against human RS4-11 cells assessed as reduction in cell viability incubated for 48 hr by CellTiter-Glo assay; assay type: functional, cell-based; conditions: RS4-11, 48 h
[3] = Antiproliferative activity against human derived M4 Fab type Acute myeloid leukemic cells assessed as reduction in cell viability incubated for 48 hr by CellTiter-Glo assay; assay type: functional, cell-based; conditions: Leukemia cell
Procedure, shortened: (§1)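 Primary AML peripheral blood or bone marrow mononuclear cells thawed and expanded ex vivo; blasts counted between day 10 and 13, characterised by CD123 FACS and FLT3 genotyping. Blasts treated 48 h; proliferation IC50 read by CellTiter-Glo.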

[4] = tested on: MV4-11; experiment: Induction of apoptosis in human MV4-11 cells harboring FLT3-ITD mutant assessed as increase in early apoptotic cells after 72 hrs by AnnexinV-FITC/Propidium iodide staining based flow cytometric analysis; assay type: functional, cell-based; conditions: dose 0.03-0.15 µM
[5] = tested on: RS4-11; experiment: Induction of cell cycle arrest in human RS4-11 cells assessed increase in cell accumulation at G1 phase after 24 hrs by Propidium iodide staining based flow cytometric analysis; assay type: functional
Procedure, shortened: (§2)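 Cells then fixed in ice-cold 70% ethanol, stained with 20 ng/ml propidium iodide, and cell-cycle phases measured by flow cytometry.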

[6] = tested on: MV4-11; experiment: Induction of apoptosis in human MV4-11 cells harboring FLT3-ITD mutant assessed viable cells at […] after 48 hrs by AnnexinV-FITC/Propidium iodide staining based flow cytometric analysis (reference value: 86.15 %); assay type: functional; conditions: dose 0.15 µM
[7] = tested on: MV4-11; experiment: Induction of apoptosis in human MV4-11 cells harboring FLT3-ITD mutant assessed viable cells at 0.03 uM after 72 hrs by AnnexinV-FITC/Propidium iodide staining based flow cytometric analysis (reference value: 90.5 %); assay type: functional
[8] = Antiproliferative activity against relapsed human derived M5b Fab type Acute myeloid leukemic cells assessed as reduction in cell viability incubated for 48 hr by CellTiter-Glo assay; assay type: functional, cell-based; conditions: Leukemia cell; procedure, shortened: as §1
[9] = tested on: MV4-11; experiment: Antitumor activity against human MV4-11 cells harboring FLT-3 ITD mutant xenografted in BALB/c nude mouse assessed as decrease in phosphorylated STAT5 at Y694 residue at 150 mg/kg, po measured after 2 to 4 hrs by Western blot analysis; assay type: functional, organism-based; conditions: time 2-4 hrs
Procedure, shortened: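 Mice bearing s.c. MV4-11 xenografts given a single oral dose of 150 mg/kg in methylcellulose/Tween vehicle. Tumours harvested at 2 and 4 h; lysates immunoblotted for phospho-STAT5 with actin as loading control.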

[10] = Antiproliferative activity against relapsed human derived M3 Fab type Acute myeloid leukemic cells assessed as reduction in cell viability incubated for 48 hr by CellTiter-Glo assay; assay type: functional, cell-based; conditions: Leukemia cell; procedure, shortened: as §1
[11] = tested on: MOLM-13; experiment: Antitumor activity against human MOLM-13 cells harboring FLT-3 ITD mutant xenografted in BALB/c nude mouse assessed as tumor growth inhibition at 50 mg/kg, po bid administered daily for 7 days relative to control; assay type: functional; conditions: MOLM-13, 168 h, time 7 day, read-out: TGI
[12] = tested on: MV4-11; experiment: Induction of cell cycle arrest in human MV4-11 cells harboring FLT3-ITD mutant assessed decrease in cell accumulation at S phase after 24 hrs by Propidium iodide staining based flow cytometric analysis; assay type: functional; procedure, shortened: as §2
[13] = tested on: MV4-11; experiment: Induction of apoptosis in human MV4-11 cells harboring FLT3-ITD mutant assessed late apoptotic cells at 0.03 uM after 48 hrs by AnnexinV-FITC/Propidium iodide staining based flow cytometric analysis (reference value: 1.56 %); assay type: functional
[14] = tested on: MV4-11; experiment: Induction of apoptosis in human MV4-11 cells harboring FLT3-ITD mutant assessed early apoptotic cells at 0.03 uM after 72 hrs by AnnexinV-FITC/Propidium iodide staining based flow cytometric analysis (reference value: 7.34 %); assay type: functional
[15] = tested on: MOLM-13; experiment: Induction of cell cycle arrest in human MOLM-13 cells harboring FLT3-ITD mutant assessed decrease in cell accumulation at S phase after 24 hrs by Propidium iodide staining based flow cytometric analysis; assay type: functional; procedure, shortened: as §2
[16] = tested on: MOLM-13; experiment: Antitumor activity against human MOLM-13 cells harboring FLT-3 ITD mutant xenografted in BALB/c nude mouse assessed as decrease in phosphorylated […] residue at 150 mg/kg, po measured after 3 hrs by Western blot analysis; assay type: functional, organism-based
Procedure, shortened: (§3)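 Mice bearing s.c. MOLM-13 xenografts given a single oral dose of 150 mg/kg. Tumours harvested at 3 h; lysates immunoblotted for phospho-FLT3, -STAT3, -STAT5, -Akt and total actin.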

[17] = Antiproliferative activity against human derived M2 Fab type Acute myeloid leukemic cells assessed as reduction in cell viability incubated for 48 hr by CellTiter-Glo assay; assay type: functional, cell-based; conditions: Leukemia cell; procedure, shortened: as §1
[18] = tested on: MV4-11; experiment: Induction of apoptosis in human MV4-11 cells harboring FLT3-ITD mutant assessed early apoptotic cells at […] after 72 hrs by AnnexinV-FITC/Propidium iodide staining based flow cytometric analysis (reference value: 7.34 %); assay type: functional; conditions: dose 0.15 µM
[19] = tested on: MV4-11; experiment: Induction of apoptosis in human MV4-11 cells harboring FLT3-ITD mutant assessed early apoptotic cells at […] after 48 hrs by AnnexinV-FITC/Propidium iodide staining based flow cytometric analysis (reference value: 11.84 %); assay type: functional; conditions: dose 0.15 µM
[20] = tested on: MV4-11; experiment: Antitumor activity against human MV4-11 cells harboring FLT-3 ITD mutant xenografted in BALB/c nude mouse assessed as tumor growth inhibition at 25 mg/kg, po administered daily for 21 days relative to control; assay type: functional; conditions: MV4-11, 504 h, time 21 day, read-out: TGI
Procedure, shortened: (§4)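 Female BALB/c nude mice implanted s.c. in right flank with 1 × 10^7 MV4-11 cells in serum-free medium mixed 1:1 with Matrigel. Randomised on day 11 at mean 146–150 mm3 (n=10/group); oral hydrochloride salt once daily for 21 days in 0.5% methylcellulose/0.1% Tween-80. Doses are free-base equivalents; caliper twice weekly; ANOVA with Dunnett's test.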

[21] = tested on: Leukemia cell; experiment: Induction of cell cycle arrest in human derived Acute myeloid leukemic cells assessed as increase in cell accumulation at G1 phase at 0.47 uM after 48 hrs by Propidium iodide staining based flow cytometric analysis
[22] = tested on: MV4-11; experiment: Induction of apoptosis in human MV4-11 cells harboring FLT3-ITD mutant assessed viable cells at 0.03 uM after 48 hrs by AnnexinV-FITC/Propidium iodide staining based flow cytometric analysis (reference value: 86.15 %); assay type: functional
[23] = tested on: MV4-11; experiment: Induction of apoptosis in human MV4-11 cells harboring FLT3-ITD mutant assessed increase in cleaved caspase-3/7 after 16 hrs by Caspase-Glo 3/7 assay; assay type: functional, cell-based
[24] = tested on: MOLM-13; experiment: Antitumor activity against human MOLM-13 cells harboring FLT-3 ITD mutant xenografted in BALB/c nude mouse assessed as decrease in phosphorylated FLT3 at Y591 residue at 150 mg/kg, po measured after 3 hrs by Western blot analysis; assay type: functional, organism-based; procedure, shortened: as §3
[25] = tested on: MV4-11; experiment: Antitumor activity against human MV4-11 cells harboring FLT-3 ITD mutant xenografted in BALB/c nude mouse assessed as tumor growth inhibition at 100 mg/kg, po administered daily for 21 days relative to control; assay type: functional; conditions: MV4-11, 504 h, time 21 day, read-out: TGI; procedure, shortened: as §4
[26] = tested on: RS4-11; experiment: Induction of cell cycle arrest in human RS4-11 cells assessed decrease in cell accumulation at S phase after 24 hrs by Propidium iodide staining based flow cytometric analysis; assay type: functional; procedure, shortened: as §2

Q: Which results are given for `C1=N/C2=N/c3ccc(OCCN4CCCC4)c(c3)COC/C=C/COCc3cccc(c3)C(=C1)N2` [PACRITINIB]?
A: Activity [1]: 4.06%; IC50 [2]: 930 nM; IC50 [3]: 840 nM; Activity [4]: Dose-Dependent Effect; Activity [5]: Dose-Dependent Effect; Activity [6]: 35.61%; Activity [7]: 72.52%; IC50 [8]: 460 nM; Activity [9]: Active; IC50 [10]: 210 nM; inhibition in vivo at 50 mg/kg [11]: 15%; Activity [12]: Dose-Dependent Effect; Activity [13]: 5.58%; Activity [14]: 22.69%; Activity [15]: Dose-Dependent Effect; Activity [16]: Active; IC50 [17]: 350 nM; Activity [18]: 58.69%; Activity [19]: 39.9%; inhibition in vivo at 25 mg/kg [20]: 38%; Activity [21]: Active; Activity [22]: 68.98%; Activity [23]: Dose-Dependent Effect; EC50 ([23]; MV4-11, 16 h): 960 nM; Activity [24]: Active; inhibition in vivo at 100 mg/kg [25]: 121%; Activity [26]: Dose-Dependent Effect
